Results: PMC10928719 (ACS Infectious Diseases, 2024)
Where two headings read alike, the source gives them in different places.

What was measured:
[1] = system: HIV-1 vector with IN mutant N155H; assay: Single-round infection assay, IN mutant N155H; assay type: cell-based; settings: Human immunodeficiency virus 1, read-out: EC50 N155H
How it was run: (§1)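 293 cells were co-transfected by calcium phosphate with pNLNgoMIVR–ΔLUC (16 μg; WT or IN mutant) plus pHCMV-g (4 μg) and washed ~6 h later. Supernatant was harvested 48 h later, clarified, filtered and diluted. HOS cells (4000/well) were pretreated 3 h at 37 °C with test compound (11 dilutions, 5 μM–0.0001 μM), then infected for 48 h. Luciferase was read and EC50 fitted by nonlinear regression.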

[2] = system: HIV-1 vector with IN mutant G140S/Q148H; assay: Single-round infection assay, IN mutant G140S/Q148H; assay type: cell-based; settings: Human immunodeficiency virus 1, read-out: EC50 G140S/Q148H
How it was run: as §1

[3] = system: HIV-1 vector with IN mutant G118R; assay: Single-round infection assay, IN mutant G118R; assay type: cell-based; settings: for resistance / loss of potency against G118R mutant: our single-round infection assays
How it was run: as §1

[4] = system: HIV-1 vector with wild-type (WT) IN; assay: Single-round infection assay, viral construct with WT IN; assay type: cell-based; settings: read-out: EC50 WT, single-round HIV-1 vector, HOS cells
How it was run: as §1

[5] = system: human osteosarcoma (HOS) cells; assay: Cellular cytotoxicity; assay type: cell-based; settings: 50% reduction in the level of ATP in HOS cells, 48 h
How it was run: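 HOS cells grown in DMEM with 5% FBS, 5% newborn calf serum and penicillin/streptomycin, then seeded at 4000 cells/well the day before the assay. Test compound was added over 250 μM to 0.05 μM and cells were held at 37 °C for 48 h. ATP luminescence reagent was read after 20 min at room temperature. CC50 came from a nonlinear regression fit.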

[6] = system: HIV-1 vector with wild-type (WT) IN; settings: read-out: EC50 WT, single-round HIV-1 vector, previously reported ref 46; cited from earlier work
[7] = system: HIV-1 vector with IN mutant R263K; settings: single-round infection assays; cited from earlier work
[8] = system: HIV-1 vector with IN mutant G118R; settings: single-round infection assays; cited from earlier work
[9] = system: HIV-1 vector with IN mutant G140S/Q148H; settings: single-round infection assays; cited from earlier work
[10] = system: HIV-1 vector with IN mutant R263K; assay: Single-round infection assay, IN mutant R263K; assay type: cell-based; settings: read-out: EC50 R263K, single-round HIV-1 vector
How it was run: as §1

[11] = system: HIV-1 vector with IN mutant T97A/G140S/Q148H; assay: Single-round infection assay, IN mutant T97A/G140S/Q148H; assay type: cell-based; settings: Human immunodeficiency virus 1, read-out: EC50 T97A/G140S/Q148H
How it was run: (§2)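 Vector carrying the mutant IN was made by calcium phosphate co-transfection of 293 cells with pNLNgoMIVR–ΔLUC (16 μg) and pHCMV-g (4 μg); supernatant was collected 48 h after washing. HOS cells were exposed 3 h at 37 °C to test compound (11 dilutions, 5 μM–0.0001 μM), then infected for 48 h. Luciferase luminescence gave EC50 by nonlinear regression; n = 4 independent experiments, each in triplicate.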

[12] = system: HIV-1 vector with IN mutant G140S/Q148R; assay: Single-round infection assay, IN mutant G140S/Q148R; assay type: cell-based; settings: Human immunodeficiency virus 1, read-out: EC50 G140S/Q148R
How it was run: as §2

[13] = system: HIV-1 vector with IN mutant E138K/G140A/Q148K; assay: Single-round infection assay, IN mutant E138K/G140A/Q148K; assay type: cell-based; settings: Human immunodeficiency virus 1, read-out: EC50 E138K/G140A/Q148K
How it was run: as §2

[14] = system: HIV-1 vector with IN mutant E138A/G140S/Q148H; assay: Single-round infection assay, IN mutant E138A/G140S/Q148H; assay type: cell-based; settings: Human immunodeficiency virus 1, read-out: EC50 E138A/G140S/Q148H
How it was run: as §2

[15] = system: HIV-1 vector with IN mutant E138K/G140C/Q148R; assay: Single-round infection assay, IN mutant E138K/G140C/Q148R; assay type: cell-based; settings: Human immunodeficiency virus 1, read-out: EC50 E138K/G140C/Q148R
How it was run: as §2

[16] = system: HIV-1 vector with IN mutant E138K/Q148K; assay: Single-round infection assay, IN mutant E138K/Q148K; assay type: cell-based; settings: Human immunodeficiency virus 1, read-out: EC50 E138K/Q148K
How it was run: as §2

[17] = system: HIV-1 vector with IN mutant L74M/G140C/Q148R; assay: Single-round infection assay, IN mutant L74M/G140C/Q148R; assay type: cell-based; settings: Human immunodeficiency virus 1, read-out: EC50 L74M/G140C/Q148R
How it was run: as §2

[18] = system: HIV-1 vector with IN mutant E138K/G140S/Q148H; assay: Single-round infection assay, IN mutant E138K/G140S/Q148H; assay type: cell-based; settings: Human immunodeficiency virus 1, read-out: EC50 E138K/G140S/Q148H
How it was run: as §2

[19] = system: HIV-1 vector with IN mutant G140A/Q148K; assay: Single-round infection assay, IN mutant G140A/Q148K; assay type: cell-based; settings: Human immunodeficiency virus 1, read-out: EC50 G140A/Q148K
How it was run: as §2

[20] = target: Sso7d IN (HIV-1 integrase) (UniProt P12497+P39476); assay: In vitro IN strand transfer assay; assay type: biochemical
[21] = system: HIV-1 vector with IN mutant S230N; assay: Single-round infection assay, IN mutant S230N; assay type: cell-based; settings: read-out: EC50 S230N, single-round HIV-1 vector
How it was run: as §1

SMILES	EC50 [1] [nM]	EC50 [2] [nM]	resistance / loss of potency against G118R mutant [3] [×]	EC50 [6] [nM]	other results
COCC(C)n1ccn2cc(C(=O)NCc3ccc(F)cc3F)c(=O)c(O)c2c1=O (centres unmarked) [6k]	5 ± 0.7	34.1 ± 5.4	–	–	–
COC(CN1CCn2cc(C(=O)NCc3ccc(F)cc3F)c(=O)c(O)c2C1=O)OC [7l]	6.3 ± 0.7	394 ± 39	–	–	EC50 ([3]; read-out: EC50 G118R, single-round HIV-1 vector, IN G118R): 36.4 ± 1.3 nM
CC(C)=CCC/C(C)=C/Cn1ccn2cc(C(=O)NCc3ccc(F)cc3F)c(=O)c(O)c2c1=O [6m]	81.6 ± 7.6	365 ± 43.3	–	–	EC50 [4]: 38.9 ± 6.7 nM
O=C(NCc1ccc(F)cc1F)c1cn2cc[nH]c(=O)c2c(O)c1=O [6a]	457 ± 21	> 5000	–	–	CC50 [5]: 150 ± 19.9 µM
O=C(NCc1c(F)cc(F)cc1F)c1cn2c(c(O)c1=O)C(=O)N1[C@H]3CC[C@H](C3)O[C@@H]1C2 [BIC, bictegravir]	–	–	4	2.4 ± 0.4	–
C[C@@H]1CCO[C@H]2Cn3cc(C(=O)NCc4ccc(F)cc4F)c(=O)c(O)c3C(=O)N12 [DTG, dolutegravir]	–	–	9	2.6 ± 0.3	reduction in susceptibility relative to WT, R263K [7]: 2 fold; reduction in susceptibility relative to WT, G118R [8]: > 5 fold; reduction in susceptibility relative to WT, G140S/Q148H [9]: 2 fold
O=C(NCc1ccc(F)cc1F)c1cn2c(c(O)c1=O)C(=O)NCC2 [7a]	–	> 5000	–	–	EC50 [10]: 148 ± 36.5 nM
COC(Cn1ccn2cc(C(=O)NCc3ccc(F)cc3F)c(=O)c(O)c2c1=O)OC [6l]	27.7 ± 2.7	1150 ± 114	–	–	–
C[C@H]1CO[C@@H]2Cn3cc(C(=O)NCc4ccc(F)cc4F)c(=O)c(O)c3C(=O)N12 [CAB, cabotegravir]	–	–	17	1.8 ± 0.5	EC50 [11]: 43.7 ± 4.2 nM; EC50 [12]: 415 ± 14.5 nM; EC50 [13]: 610 ± 8.6 nM; EC50 [14]: 70.2 ± 9 nM; EC50 [15]: 134.2 ± 0.3 nM; EC50 [16]: 772 ± 72.2 nM; EC50 [17]: 220 ± 41.2 nM; EC50 [18]: 93 ± 6.1 nM; EC50 [19]: 393 ± 51.1 nM; IC50 [20]: 381 nM
CC(C)CCCC(C)CCN1CCn2cc(C(=O)NCc3ccc(F)cc3F)c(=O)c(O)c2C1=O (centres unmarked) [7m]	25.6 ± 4.2	109 ± 20.5	–	–	EC50 [21]: 41.8 ± 4.2 nM; EC50 [4]: 21.4 ± 2.5 nM
